Assay results from ChEMBL document CHEMBL4017525, “Lactam-Stapled Cell-Penetrating Peptides: Cell Uptake and Membrane Binding Properties” (J Med Chem, 2017).
Active and inactive are the calls of the source. The rule behind the calls is not given here.

Legend:
[1] = Drug uptake in HEK293 cells at 2 uM after 4 hrs using fluorescein labeled compound by flow cytometric analysis; assay type: ADME, cell-based; settings: human, hek293, 4 h
In short: (§1)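 Adherent cells were exposed to fluorescein-labeled peptide at 2 μM for 4 h in serum-free medium. Trypan blue (0.4% end concentration) was added before flow cytometry to quench surface-bound fluorescence. Intracellular signal was normalized to carboxyfluorescein-labeled R9, as the mean ± SD of two independent experiments.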

[2] = Drug uptake in human HeLa cells at 2 uM after 4 hrs using fluorescein labeled compound by flow cytometric analysis; assay type: ADME, cell-based; in short: as §1
Enterococcus faecalis = test: Antibacterial activity against Enterococcus faecalis ATCC 29212 after 22 hrs by resazurin based broth dilution assay; assay type: functional; settings: ATCC 29212, 22 h
In short: (§2)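 Standard broth dilution assay determining MIC against two Gram-negative and two Gram-positive strains. Values are the mean of two independent experiments.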

Staphylococcus aureus = test: Antibacterial activity against Staphylococcus aureus ATCC 25923 after 22 hrs by resazurin based broth dilution assay; assay type: functional; settings: ATCC 25923, 22 h; in short: as §2
Pseudomonas aeruginosa = test: Antibacterial activity against Pseudomonas aeruginosa ATCC 27853 after 22 hrs by resazurin based broth dilution assay; assay type: functional; settings: ATCC 27853, 22 h; in short: as §2
Escherichia coli = test: Antibacterial activity against Escherichia coli ATCC 25922 after 22 hrs by resazurin based broth dilution assay; assay type: functional; settings: ATCC 25922, 22 h; in short: as §2
Lipid bilayer [3] = test: Binding affinity to POPC/POPG lipid vesicles assessed as induction of membrane leakage at peptide to lipid ratio of 1:25 at transmembrane potential of -120 mV after 30 mins by spectroflurimetric analysis
In short: (§3)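 Large unilamellar vesicles (100 nm extrusion) of POPC or POPC/POPG (3/1, mol/mol) were loaded with ANTS dye and DPX quencher, and leakage was read by fluorescence dequenching. Lipid was 50 μM and peptide 2 μM (1:25), incubated 30 min at 30 °C. For lines 6 and 8, a −120 mV potential (negative inside) was set with valinomycin and outside K+ replaced by Na+.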

Lipid bilayer [4] = test: Binding affinity to POPC/POPG lipid vesicles assessed as induction of membrane leakage at peptide to lipid ratio of 1:25 after 30 mins by spectroflurimetric analysis; in short: as §3
HEK293 = test: Cytotoxicity against HEK293 cells at 2 uM after 4 hrs using fluorescein labeled compound by flow cytometric analysis; assay type: cell-based; settings: human, hek293, 4 h
HeLa = test: Cytotoxicity against human HeLa cells at 2 uM after 4 hrs using fluorescein labeled compound by flow cytometric analysis; assay type: cell-based
Lipid bilayer [5] = test: Binding affinity to POPC lipid vesicles assessed as induction of membrane leakage at peptide to lipid ratio of 1:25 at transmembrane potential of -120 mV after 30 mins by spectroflurimetric analysis; in short: as §3
Lipid bilayer [6] = test: Binding affinity to POPC lipid vesicles assessed as induction of membrane leakage at peptide to lipid ratio of 1:25 after 30 mins by spectroflurimetric analysis; in short: as §3

Row | Compound | Drug uptake [1] | Drug uptake [2] | MIC (Enterococcus faecalis) [mg/L] | MIC (Staphylococcus aureus) [mg/L] | MIC (Pseudomonas aeruginosa) [mg/L] | MIC (Escherichia coli) [mg/L] | Activity (Lipid bilayer [3]) | Activity (Lipid bilayer [4]) | Activity (Lipid bilayer [5]) [%] | Activity (Lipid bilayer [6]) [%] | Activity (HEK293) | Activity (HeLa)
1 | N=C(N)NCCC[C@H](NC(=O)[C@H](CCCNC(=N)N)NC(=O)[C@H](CCCNC(=N)N)NC(=O)[C@H](CCCNC(=N)N)NC(=O)[C@H](CCCNC(=N)N)NC(=O)[C@H](CCCNC(=N)N)NC(=O)[C@H](CCCNC(=N)N)NC(=O)[C@H](CCCNC(=N)N)NC(=O)[C@@H](N)CCCNC(=N)N)C(=O)O | Active | Active | – | – | – | – | – | – | – | – | – | –
2 | H-AAVLLPVLLAAP-NH2 | Active | Active | > 256 | > 256 | > 256 | > 256 | inactive | inactive | – | – | Non-Toxic | Non-Toxic
3 | H-PLILLRLLRGQF-NH2 | Active | Active | 64 | 16 | > 256 | 256 | Active | Active | – | – | Non-Toxic | Non-Toxic

The remaining compounds from weak to strong by MIC (Enterococcus faecalis), led by results:

Row | Drug uptake [1] | Drug uptake [2] | MIC (Enterococcus faecalis) [mg/L] | MIC (Staphylococcus aureus) [mg/L] | MIC (Pseudomonas aeruginosa) [mg/L] | MIC (Escherichia coli) [mg/L] | Activity (Lipid bilayer [3]) | Activity (Lipid bilayer [4]) | Activity (Lipid bilayer [5]) [%] | Activity (Lipid bilayer [6]) [%] | Compound | Activity (HEK293) | Activity (HeLa)
4 | Active | Active | 256 | 16 | 256 | 16 | Active | Active | – | – | H-KLALKALKALKAALKLA-NH2 | Non-Toxic | Non-Toxic
5 | Active | Active | 32 | 32 | 64 | 32 | – | – | 100 | 100 | H-QQRKRKIWSILAPLGTTLVKLVAGIG-NH2 | Non-Toxic | Non-Toxic
